Columns and labels:
Bacillus subtilis = assay: Antibacterial activity against Bacillus subtilis at 50 mg/disk after 24 to 28 hrs by agar disk diffusion method; type: functional
Lactococcus lactis = assay: Antibacterial activity against Streptococcus lactis at 50 mg/disk after 24 to 28 hrs by agar disk diffusion method; type: functional
Escherichia coli = assay: Antibacterial activity against Escherichia coli at 50 mg/disk after 24 to 28 hrs by agar disk diffusion method; type: functional
Pseudomonas aeruginosa = assay: Antibacterial activity against Pseudomonas aeruginosa at 50 mg/disk after 24 to 28 hrs by agar disk diffusion method; type: functional
Candida albicans = assay: Antifungal activity against Candida albicans at 50 mg/disk after 5 days by agar disk diffusion method; type: functional
Nakaseomyces glabratus = assay: Antifungal activity against Candida glabrata at 50 mg/disk after 5 days by agar disk diffusion method; type: functional
HepG2 [1] = assay: Antitumor activity against human HepG2 cells xenografted in Swiss albino mouse assessed as increase of mouse survival at 10 ug/kg, ip for 10 days (reference value: 22 +/- 1.90 day); type: functional
HepG2 [2] = assay: Antitumor activity against human HepG2 cells xenografted in Swiss albino mouse assessed as increase mouse life span at 10 ug/kg, ip for 10 days relative to control; type: functional
HeLa [3] = assay: Antitumor activity against human HeLa cells xenografted in Swiss albino mouse assessed as increase of mouse survival at 10 ug/kg, ip for 10 days (reference value: 22 +/- 1.90 day); type: functional
HeLa [4] = assay: Antitumor activity against human HeLa cells xenografted in Swiss albino mouse assessed as increase mouse life span at 10 ug/kg, ip for 10 days relative to control; type: functional
Mus musculus [5] = assay: Acute toxicity in human HepG2 cells xenografted ip dosed Swiss albino mouse assessed as mortality measured up to 2 weeks; type: organism-based; conditions: in vivo, 336 h
Method in brief: (§1)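 Adult Swiss albino mice were fasted 12 h and randomised into groups of 10. Each group got one i.p. dose from a graded series, given at 1 ml/kg body weight; controls got vehicle alone. Food and water were returned right after dosing. Mortality was followed for up to two weeks, and LD50 was taken as the dose giving 50% mortality.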

Mus musculus [6] = assay: Acute toxicity in human HeLa cells xenografted ip dosed Swiss albino mouse assessed as mortality measured up to 2 weeks; type: organism-based; conditions: in vivo, 336 h; method in brief: as §1

In the case of `CSc1nc2c(c(=O)n1C)C(c1ccc([N+](=O)[O-])cc1)C1=C(CC(C)(C)CC1Cl)N2` (stereo unspecified), the “diameter of the inhibition zone (DIZ)” value (Bacillus subtilis) is reported as 14 mm, the “diameter of the inhibition zone (DIZ)” value (Lactococcus lactis) is reported as 13 mm and the “diameter of the inhibition zone (DIZ)” value (Escherichia coli) is reported as 15 mm. The “diameter of the inhibition zone (DIZ)” value (Pseudomonas aeruginosa) was 14 mm, the “diameter of the inhibition zone (DIZ)” value (Candida albicans) was 10 mm and the “diameter of the inhibition zone (DIZ)” value (Nakaseomyces glabratus) was 9 mm. For the same compound, the Survival (HepG2 [1]) was 33 days, the Activity (HepG2 [2]) was 48% and the Survival (HeLa [3]) was 31 days. For the same compound, the Activity (HeLa [4]) was 45%, the LD50 (Mus musculus [5]) was 0.1 mg/kg and the LD50 (Mus musculus [6]) was 0.103 mg/kg.

In the case of `Cc1cn2c(=O)c3c(nc2n1N)NC1=C(C(=O)CC(C)(C)C1)C3c1ccc([N+](=O)[O-])cc1` (stereo unspecified), the “diameter of the inhibition zone (DIZ)” value (Bacillus subtilis) is reported as 19 mm, the “diameter of the inhibition zone (DIZ)” value (Lactococcus lactis) is reported as 22 mm and the “diameter of the inhibition zone (DIZ)” value (Escherichia coli) is reported as 24 mm. The “diameter of the inhibition zone (DIZ)” value (Pseudomonas aeruginosa) was 23 mm, the “diameter of the inhibition zone (DIZ)” value (Candida albicans) was 9 mm and the “diameter of the inhibition zone (DIZ)” value (Nakaseomyces glabratus) was 10 mm. It also gave a Survival (HepG2 [1]) of 37 days, an Activity (HepG2 [2]) of 56% and a Survival (HeLa [3]) of 34 days. For the same compound, the Activity (HeLa [4]) was 51%, the LD50 (Mus musculus [5]) was 0.093 mg/kg and the LD50 (Mus musculus [6]) was 0.09 mg/kg.

`CC1(C)CC(=O)C2=C(C1)Nc1nc(N/N=C\c3ccc(Cl)cc3)[nH]c(=O)c1C2c1ccc([N+](=O)[O-])cc1` (stereo unspecified) was tested, and the “diameter of the inhibition zone (DIZ)” value (Bacillus subtilis) was 16 mm, the “diameter of the inhibition zone (DIZ)” value (Lactococcus lactis) was 17 mm and the “diameter of the inhibition zone (DIZ)” value (Escherichia coli) was 18 mm. For the same compound, the “diameter of the inhibition zone (DIZ)” value (Pseudomonas aeruginosa) was 17 mm, the “diameter of the inhibition zone (DIZ)” value (Candida albicans) was 7 mm and the “diameter of the inhibition zone (DIZ)” value (Nakaseomyces glabratus) was 6 mm. It also gave a Survival (HepG2 [1]) of 37 days, an Activity (HepG2 [2]) of 53% and a Survival (HeLa [3]) of 32 days. The Activity (HeLa [4]) was 50%, the LD50 (Mus musculus [5]) was 0.096 mg/kg and the LD50 (Mus musculus [6]) was 0.09 mg/kg.
